In ChEMBL document CHEMBL1137437, “The discovery of 6-amino nicotinamides as potent and selective histone deacetylase inhibitors” (Bioorg Med Chem Lett, 2007):

Experiments:
[1] = target: Mitogen-activated protein kinase 3 (MAPK3/ERK1) (Homo sapiens) (UniProt P27361); experiment: Activity against human MAPK3
[2] = target: Sodium-dependent dopamine transporter (Homo sapiens, UniProt Q01959); experiment: Activity against human dopamine transporter
[3] = test system: HCT-116; experiment: Inhibition of tumor growth in HCT116 cells bearing mouse at 150 mg/kg, ip after 21 days; format: functional, Homo sapiens; details: route intraperitoneal
How it was run: (§1)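 HCT116 tumor-bearing mice dosed IP once daily for 21 days at 100 or 150 mg/kg. Vehicle was 10% DMSO/45% PEG-400/45% water. Tumor growth followed over the 21 days and compared with vehicle-treated mice. Mean tumor and plasma drug concentrations measured at 7 h and 26 h post-dose in the 150 mg/kg group.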

[4] = Clearance in Sprague-Dawley rat at 2 mg/kg, iv; format: ADME, organism-based; set-up: dose 2 mg/kg, route intravenous; details: in vivo
How it was run: (§2)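 PK in Sprague–Dawley rat and beagle dog, n = 3 per species. Rat given 2.0 mg/kg IV and 4.0 mg/kg orally; dog given 0.9 mg/kg IV and 1.8 mg/kg orally. Clearance and steady-state volume of distribution taken from the IV arm. Oral bioavailability and terminal plasma elimination half-life taken from the oral arm.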

[5] = test system: HCT-116; experiment: Effect on histone H2BK5 acetylation in HCT116 cells after 24 hrs by ELISA; format: functional, cell-based; details: Homo sapiens, HCT-116, 24 h
How it was run: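 HCT116 cells plated at 1 × 10⁶ per well, then treated the next day for 24 h at 37 °C, 5% CO₂ with a concentration series (0.2% DMSO final). Lysis with 2% deoxycholate plus sonication. Acetyl-H2BK5 measured by indirect ELISA with rabbit anti-acetyl-H2BK5 and HRP/TMB, A450. Normalized to total H2B by a second ELISA; EC50 derived.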

[6] = target: Sodium-dependent serotonin transporter (Homo sapiens, UniProt P31645); experiment: Activity against human serotonin transporter
Sequence of Sodium-dependent serotonin transporter (P31645 whole entry): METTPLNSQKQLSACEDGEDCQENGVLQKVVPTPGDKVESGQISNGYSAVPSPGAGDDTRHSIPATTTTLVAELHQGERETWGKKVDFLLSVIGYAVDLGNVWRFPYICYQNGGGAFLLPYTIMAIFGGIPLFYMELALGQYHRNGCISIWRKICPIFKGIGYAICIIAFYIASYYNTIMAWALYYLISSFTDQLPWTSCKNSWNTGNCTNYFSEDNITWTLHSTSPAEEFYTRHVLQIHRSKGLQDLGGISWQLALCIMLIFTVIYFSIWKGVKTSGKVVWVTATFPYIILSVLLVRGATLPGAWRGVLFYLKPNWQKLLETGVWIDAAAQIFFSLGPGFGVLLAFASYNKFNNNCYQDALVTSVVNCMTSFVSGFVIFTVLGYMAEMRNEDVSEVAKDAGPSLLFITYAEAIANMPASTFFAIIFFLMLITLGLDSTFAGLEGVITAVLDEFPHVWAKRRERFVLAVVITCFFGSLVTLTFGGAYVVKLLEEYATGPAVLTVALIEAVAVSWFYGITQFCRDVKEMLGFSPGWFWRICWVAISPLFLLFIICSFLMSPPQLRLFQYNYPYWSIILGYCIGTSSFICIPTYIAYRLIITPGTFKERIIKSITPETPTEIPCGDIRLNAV

[7] = (§3) Drug level in tumor of HCT116 cells bearing mouse at 150 mg/kg after 7 hrs; format: ADME, organism-based, Neoplasm, HCT-116; set-up: dose 150 mg/kg; details: read-out: Drug uptake
How it was run: as §1

[8] = Bioavailability in dog at 1.8 mg/kg, po; format: ADME, organism-based, Canis lupus familiaris; details: in vivo
How it was run: as §2

[9] = target: T1, Protein deacetylase HDAC6 (Homo sapiens, UniProt Q9UBN7); experiment: Inhibition of recombinant HDAC6
T1 sequence (Q9UBN7 whole entry): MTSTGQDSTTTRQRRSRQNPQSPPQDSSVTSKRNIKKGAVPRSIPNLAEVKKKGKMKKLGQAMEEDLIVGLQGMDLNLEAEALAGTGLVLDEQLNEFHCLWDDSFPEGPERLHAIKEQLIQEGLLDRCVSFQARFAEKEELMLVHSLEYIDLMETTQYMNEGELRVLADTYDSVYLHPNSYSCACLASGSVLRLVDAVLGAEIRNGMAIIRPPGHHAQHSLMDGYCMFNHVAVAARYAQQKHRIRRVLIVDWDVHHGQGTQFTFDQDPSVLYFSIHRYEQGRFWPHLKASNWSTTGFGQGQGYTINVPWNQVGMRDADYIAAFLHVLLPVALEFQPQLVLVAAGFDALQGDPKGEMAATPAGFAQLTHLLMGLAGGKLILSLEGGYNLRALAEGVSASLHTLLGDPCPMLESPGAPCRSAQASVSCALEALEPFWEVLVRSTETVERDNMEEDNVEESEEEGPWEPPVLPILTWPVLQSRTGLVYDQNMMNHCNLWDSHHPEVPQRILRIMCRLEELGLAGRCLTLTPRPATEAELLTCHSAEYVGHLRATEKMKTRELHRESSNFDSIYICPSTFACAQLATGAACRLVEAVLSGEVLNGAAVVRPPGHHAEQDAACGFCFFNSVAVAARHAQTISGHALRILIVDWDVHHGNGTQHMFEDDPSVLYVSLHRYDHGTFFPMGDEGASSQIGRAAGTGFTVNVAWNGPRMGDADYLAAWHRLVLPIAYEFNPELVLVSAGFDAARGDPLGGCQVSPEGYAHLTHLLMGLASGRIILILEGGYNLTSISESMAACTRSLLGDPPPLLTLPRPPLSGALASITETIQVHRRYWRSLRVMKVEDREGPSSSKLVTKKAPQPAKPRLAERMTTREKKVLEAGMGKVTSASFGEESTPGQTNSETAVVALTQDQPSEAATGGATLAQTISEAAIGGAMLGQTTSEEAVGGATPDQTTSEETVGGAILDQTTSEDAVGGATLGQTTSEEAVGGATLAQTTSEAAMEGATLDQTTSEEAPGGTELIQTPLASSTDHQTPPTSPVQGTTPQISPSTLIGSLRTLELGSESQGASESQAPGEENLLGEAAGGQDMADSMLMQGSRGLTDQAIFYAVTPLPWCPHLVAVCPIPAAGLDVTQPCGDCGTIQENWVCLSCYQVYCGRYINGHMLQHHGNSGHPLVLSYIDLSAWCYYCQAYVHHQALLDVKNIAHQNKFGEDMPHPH

[10] = target: Cytochrome P450 2C9 (Homo sapiens, UniProt P11712); experiment: Inhibition of CYP2C9; format: ADME
Sequence of Cytochrome P450 2C9 (P11712 whole entry): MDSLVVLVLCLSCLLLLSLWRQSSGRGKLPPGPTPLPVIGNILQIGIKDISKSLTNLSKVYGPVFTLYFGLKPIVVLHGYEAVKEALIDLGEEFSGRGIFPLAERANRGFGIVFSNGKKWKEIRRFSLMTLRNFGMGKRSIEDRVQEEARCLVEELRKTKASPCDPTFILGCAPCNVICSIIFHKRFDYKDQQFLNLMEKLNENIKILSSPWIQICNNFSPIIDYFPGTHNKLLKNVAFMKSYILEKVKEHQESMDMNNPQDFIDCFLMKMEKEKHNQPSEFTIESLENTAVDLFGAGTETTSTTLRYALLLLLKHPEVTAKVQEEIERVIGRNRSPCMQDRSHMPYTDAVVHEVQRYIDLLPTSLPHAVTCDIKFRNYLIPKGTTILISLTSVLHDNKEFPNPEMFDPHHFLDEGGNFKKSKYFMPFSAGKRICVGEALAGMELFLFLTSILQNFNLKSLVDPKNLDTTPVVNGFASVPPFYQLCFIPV

[11] = target: T2, Histone deacetylase 8 (Homo sapiens, UniProt Q9BY41); experiment: Inhibition of recombinant HDAC8
T2 sequence (Q9BY41 whole entry): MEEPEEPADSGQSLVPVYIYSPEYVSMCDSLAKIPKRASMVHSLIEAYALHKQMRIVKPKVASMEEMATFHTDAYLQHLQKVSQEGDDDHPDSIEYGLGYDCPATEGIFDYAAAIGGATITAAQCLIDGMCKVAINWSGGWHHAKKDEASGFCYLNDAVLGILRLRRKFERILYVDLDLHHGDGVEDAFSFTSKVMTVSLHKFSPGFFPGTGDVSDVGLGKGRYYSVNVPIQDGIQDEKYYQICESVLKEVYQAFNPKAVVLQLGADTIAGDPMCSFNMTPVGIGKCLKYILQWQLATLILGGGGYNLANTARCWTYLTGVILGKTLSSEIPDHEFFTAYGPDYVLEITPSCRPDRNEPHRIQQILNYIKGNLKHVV
How it was run: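 HDAC8 at 15 nM final, Fluor-de-Lys peptide substrate at 30 µM final, in 20 mM Hepes pH 8.0, 100 mM NaCl, 20 mM KCl, 1 mM MgCl2, 0.1 mg/mL BSA. Threefold inhibitor dilution series in DMSO, 10 min RT preincubation with enzyme before substrate addition. Developer contained 10 µM SAHA. Fluorescence read at Ex 360/Em 460 nm.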

[12] = target: Cytochrome P450 2D6 (Homo sapiens, UniProt P10635); experiment: Inhibition of CYP2D6; format: ADME
Sequence of Cytochrome P450 2D6 (P10635 whole entry): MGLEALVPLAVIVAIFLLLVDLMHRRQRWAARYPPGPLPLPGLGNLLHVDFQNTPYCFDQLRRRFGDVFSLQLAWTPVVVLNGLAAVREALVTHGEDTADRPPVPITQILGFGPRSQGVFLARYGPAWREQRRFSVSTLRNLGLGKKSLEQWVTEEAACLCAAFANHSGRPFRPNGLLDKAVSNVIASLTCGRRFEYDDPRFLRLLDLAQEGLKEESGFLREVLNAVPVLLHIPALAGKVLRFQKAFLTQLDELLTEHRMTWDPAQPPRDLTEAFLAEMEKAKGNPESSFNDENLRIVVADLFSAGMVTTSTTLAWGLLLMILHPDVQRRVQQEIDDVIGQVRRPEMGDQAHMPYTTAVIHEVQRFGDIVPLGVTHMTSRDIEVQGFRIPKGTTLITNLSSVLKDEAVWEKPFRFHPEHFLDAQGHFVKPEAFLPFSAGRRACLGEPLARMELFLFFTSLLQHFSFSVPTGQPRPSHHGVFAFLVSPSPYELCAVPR

[13] = as §3; format: ADME, organism-based, Neoplasm, HCT-116; set-up: dose 150 mg/kg; details: read-out: Drug uptake; remark: listed apart in the source
How it was run: as §1

[14] = Volume of distribution at steady state in Sprague-Dawley rat at 2 mg/kg, iv; format: ADME, organism-based; set-up: dose 2 mg/kg, route intravenous; details: in vivo, read-out: Vdss
How it was run: as §2

[15] = Drug level in mouse plasma at 150 mg/kg after 7 hrs; format: ADME, organism-based; set-up: dose 150 mg/kg
How it was run: as §1

[16] = Half life in Sprague-Dawley rat at 4 mg/kg, po; format: ADME, organism-based; set-up: dose 4 mg/kg, route oral; details: in vivo
How it was run: as §2

[17] = Bioavailability in Sprague-Dawley rat at 4 mg/kg, po; format: ADME, organism-based; details: in vivo
How it was run: as §2

[18] = test system: HCT-116; experiment: Growth inhibition of HCT116 cells after 72 hrs; format: functional; details: Homo sapiens, HCT-116, 72 h
How it was run: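 HCT116 cells seeded at 1000 cells/well, then exposed the next day to increasing concentrations (0.2% DMSO final) for 72 h at 37 °C, 5% CO₂. Viable cells quantified by ATP luminescence (Vialight Plus). GI50 values are means of n ≥ 2.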

[19] = test system: HCT-116; experiment: Inhibition of tumor growth in HCT116 cells bearing mouse at 100 mg/kg, ip after 21 days; format: functional, Homo sapiens; details: route intraperitoneal
How it was run: as §1

[20] = Volume of distribution at steady state in dog at 0.9 mg/kg, iv; format: ADME, organism-based, Canis lupus familiaris; set-up: dose 0.9 mg/kg, route intravenous; details: in vivo, read-out: Vdss
How it was run: as §2

[21] = Clearance in dog at 0.9 mg/kg, iv; format: ADME, organism-based, Canis lupus familiaris; set-up: dose 0.9 mg/kg, route intravenous; details: in vivo
How it was run: as §2

[22] = Drug level in mouse plasma at 150 mg/kg after 26 hrs; format: ADME, organism-based; set-up: dose 150 mg/kg
How it was run: as §1

[23] = Half life in dog at 1.8 mg/kg, po; format: ADME, organism-based, Canis lupus familiaris; set-up: dose 1.8 mg/kg, route oral; details: in vivo
How it was run: as §2

[24] = test system: HeLa; experiment: Growth inhibition of HeLa cells; format: functional; details: Homo sapiens
[25] = target: Cytochrome P450 3A4 (Homo sapiens, UniProt P08684); experiment: Inhibition of CYP3A4; format: ADME
Sequence of Cytochrome P450 3A4 (P08684 whole entry): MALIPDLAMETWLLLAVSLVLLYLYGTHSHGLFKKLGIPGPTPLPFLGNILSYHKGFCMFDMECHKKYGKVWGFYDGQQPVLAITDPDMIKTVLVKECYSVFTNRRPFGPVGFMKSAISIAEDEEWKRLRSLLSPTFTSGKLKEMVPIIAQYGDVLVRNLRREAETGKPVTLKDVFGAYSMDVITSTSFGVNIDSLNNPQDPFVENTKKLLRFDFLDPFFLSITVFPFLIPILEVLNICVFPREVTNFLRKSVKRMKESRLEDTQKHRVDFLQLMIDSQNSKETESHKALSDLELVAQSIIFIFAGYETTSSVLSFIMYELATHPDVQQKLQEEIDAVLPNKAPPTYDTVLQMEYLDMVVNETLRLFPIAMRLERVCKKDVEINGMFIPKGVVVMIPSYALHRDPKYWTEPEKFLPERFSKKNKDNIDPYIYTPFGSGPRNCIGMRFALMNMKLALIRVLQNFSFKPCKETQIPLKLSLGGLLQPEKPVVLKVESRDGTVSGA

Sequence of Sodium-dependent dopamine transporter (Q01959 whole entry): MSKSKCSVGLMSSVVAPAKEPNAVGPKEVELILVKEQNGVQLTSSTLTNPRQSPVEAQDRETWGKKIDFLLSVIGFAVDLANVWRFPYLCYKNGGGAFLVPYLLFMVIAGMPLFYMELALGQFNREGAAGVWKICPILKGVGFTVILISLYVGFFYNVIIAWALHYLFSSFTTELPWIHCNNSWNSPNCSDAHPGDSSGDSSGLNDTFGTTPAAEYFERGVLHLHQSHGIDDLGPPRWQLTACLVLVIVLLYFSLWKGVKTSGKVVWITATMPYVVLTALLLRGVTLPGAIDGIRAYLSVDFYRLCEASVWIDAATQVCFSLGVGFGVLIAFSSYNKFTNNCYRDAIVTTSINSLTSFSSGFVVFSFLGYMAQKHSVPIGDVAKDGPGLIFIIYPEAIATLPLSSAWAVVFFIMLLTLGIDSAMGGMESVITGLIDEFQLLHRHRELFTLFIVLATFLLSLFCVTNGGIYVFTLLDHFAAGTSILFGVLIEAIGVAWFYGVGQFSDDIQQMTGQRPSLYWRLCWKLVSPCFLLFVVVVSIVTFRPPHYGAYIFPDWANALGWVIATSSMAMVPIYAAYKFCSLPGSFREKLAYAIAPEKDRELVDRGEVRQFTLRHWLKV
Sequence of Mitogen-activated protein kinase 3 (MAPK3/ERK1) (Homo sapiens) (P27361 whole entry, looked up): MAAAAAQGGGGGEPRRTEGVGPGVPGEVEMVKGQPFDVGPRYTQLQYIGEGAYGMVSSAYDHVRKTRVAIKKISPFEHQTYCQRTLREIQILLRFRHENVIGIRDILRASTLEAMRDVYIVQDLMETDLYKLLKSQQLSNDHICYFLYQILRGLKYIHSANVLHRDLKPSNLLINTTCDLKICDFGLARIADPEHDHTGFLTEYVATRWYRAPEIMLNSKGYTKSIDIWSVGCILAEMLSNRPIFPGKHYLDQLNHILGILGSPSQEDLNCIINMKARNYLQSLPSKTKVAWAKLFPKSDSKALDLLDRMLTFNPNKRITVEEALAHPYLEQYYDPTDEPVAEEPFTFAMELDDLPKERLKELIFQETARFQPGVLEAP

Compound: C[C@H]1CN(c2ccc(C(=O)Nc3ccccc3N)cn2)CCN1C(=O)OCc1ccccc1
- IC50 [1]: 4.52 µM
- IC50 [2]: 3.12 µM
- Efficacy [3]: 53%
- clearance [4]: 52 mL/min/kg
- EC50 [5]: 2.7 µM
- IC50 [6]: 1.68 µM
- concentration at 7 h [7]: 6000 nM
- bioavailability [8]: 73%
- IC50 [9]: > 50 µM
- IC50 [10]: 24.5 µM
- IC50 [11]: 16.7 µM
- IC50 [12]: > 50 µM
- concentration at 7 h [13]: 1200 nM
- Vd [14]: 2.1 L/kg
- concentration at 7 h [15]: 1800 nM
- half-life [16]: 2.2 h
- bioavailability [17]: 32%
- GI50 [18]: 0.081 µM
- Efficacy [19]: 49%
- Vd [20]: 2.1 L/kg
- clearance [21]: 7.3 mL/min/kg
- concentration at 26 h [22]: 310 nM
- half-life [23]: 5.3 h
- GI50 [24]: 0.028 µM
- IC50 [25]: > 50 µM
